Data published in ChEMBL document CHEMBL1142972, “Novel N-substituted indol-3-ylglyoxylamides probing the LDi and L1/L2 lipophilic regions of the benzodiazepine receptor site in search for subtype-selective ligands” (J Med Chem, 2007).
Calls of active or inactive are those of the source. The rule behind the calls is not given here.

Assays:
Bos taurus = species on record: Bos taurus; assay: Displacement of [3H]flumazenil from benzodiazepine receptor in bovine brain membranes at 10 uM; assay type: cell membranes
In short: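 Bovine cerebral cortex membranes, freeze-thawed once and washed in 50 mM Tris-citrate pH 7.4, used for competition against [3H]flumazenil. Test compound at a fixed 10 µM; read-out is % inhibition of specific binding, as mean of three determinations run in triplicate.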

[1] = molecular target: GABA-A receptor; alpha-1/beta-2/gamma-2 (Rattus norvegicus, UniProt P18508+P62813+P63138); assay: Displacement of [3H]flumazenil from rat GABAA alpha-1-beta-2-gamma-2 expressed in HEK293 cells; assay type: cell-based
Chain of GABA-A receptor; alpha-1/beta-2/gamma-2 (P18508 whole entry): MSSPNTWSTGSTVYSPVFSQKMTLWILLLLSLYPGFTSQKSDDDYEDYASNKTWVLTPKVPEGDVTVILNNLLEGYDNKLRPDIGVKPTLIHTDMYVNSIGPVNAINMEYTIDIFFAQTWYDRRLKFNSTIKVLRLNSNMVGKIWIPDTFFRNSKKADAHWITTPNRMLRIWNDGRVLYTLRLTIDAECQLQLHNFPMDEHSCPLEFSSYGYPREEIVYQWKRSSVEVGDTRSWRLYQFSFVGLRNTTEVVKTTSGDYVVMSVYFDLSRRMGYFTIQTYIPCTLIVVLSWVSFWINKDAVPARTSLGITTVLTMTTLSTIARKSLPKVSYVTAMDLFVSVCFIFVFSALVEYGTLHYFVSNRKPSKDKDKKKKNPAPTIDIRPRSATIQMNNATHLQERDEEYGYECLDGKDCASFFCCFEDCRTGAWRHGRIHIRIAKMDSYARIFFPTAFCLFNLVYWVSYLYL
Chain of GABA-A receptor; alpha-1/beta-2/gamma-2 (P62813 whole entry): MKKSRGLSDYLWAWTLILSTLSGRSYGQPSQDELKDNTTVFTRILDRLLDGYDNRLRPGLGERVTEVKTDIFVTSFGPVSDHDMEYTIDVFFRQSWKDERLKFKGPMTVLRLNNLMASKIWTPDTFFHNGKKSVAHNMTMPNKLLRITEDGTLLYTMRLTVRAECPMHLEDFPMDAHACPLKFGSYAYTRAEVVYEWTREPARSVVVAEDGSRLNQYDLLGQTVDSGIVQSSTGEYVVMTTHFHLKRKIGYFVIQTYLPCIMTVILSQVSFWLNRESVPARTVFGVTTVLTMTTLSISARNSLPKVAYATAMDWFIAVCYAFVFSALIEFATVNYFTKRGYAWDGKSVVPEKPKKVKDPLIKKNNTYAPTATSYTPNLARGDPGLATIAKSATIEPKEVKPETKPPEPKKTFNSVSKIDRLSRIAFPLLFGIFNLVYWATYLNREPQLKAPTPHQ
Chain of GABA-A receptor; alpha-1/beta-2/gamma-2 (P63138 whole entry): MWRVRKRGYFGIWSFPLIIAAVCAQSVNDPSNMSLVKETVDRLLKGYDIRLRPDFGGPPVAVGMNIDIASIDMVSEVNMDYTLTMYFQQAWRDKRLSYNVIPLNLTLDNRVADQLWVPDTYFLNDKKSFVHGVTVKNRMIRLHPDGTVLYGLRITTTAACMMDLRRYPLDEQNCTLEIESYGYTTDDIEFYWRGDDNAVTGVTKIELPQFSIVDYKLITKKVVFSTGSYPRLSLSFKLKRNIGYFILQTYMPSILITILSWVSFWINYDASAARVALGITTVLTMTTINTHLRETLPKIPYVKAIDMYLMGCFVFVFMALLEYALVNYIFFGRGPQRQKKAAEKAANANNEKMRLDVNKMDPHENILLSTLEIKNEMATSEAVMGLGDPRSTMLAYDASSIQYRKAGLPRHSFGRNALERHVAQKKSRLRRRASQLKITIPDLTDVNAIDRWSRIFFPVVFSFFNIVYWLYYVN
In short: (§1)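 Crude membranes from HEK293 cells stably expressing rat GABAA subtypes, cells grown in DMEM/F-12 with 10% FBS at 37 °C, 5% CO2. Homogenized in 10 mM potassium phosphate pH 7.4, spun at 48 000g for 30 min at 4 °C, washed twice, resuspended with 100 mM KCl. [3H]flumazenil displacement; Ki as mean ± SEM of three determinations in triplicate.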

[2] = molecular target: GABA A receptor alpha-5/beta-3/gamma-2 (Rattus norvegicus, UniProt P18508+P19969+P63079); assay: Displacement of [3H]flumazenil from rat GABAA alpha-5-beta-3-gamma-2 expressed in HEK293 cells; assay type: cell-based; in short: as §1
Chain of GABA A receptor alpha-5/beta-3/gamma-2 (P18508 whole entry): as the sequence (P18508 whole entry) above
Chain of GABA A receptor alpha-5/beta-3/gamma-2 (P19969 whole entry): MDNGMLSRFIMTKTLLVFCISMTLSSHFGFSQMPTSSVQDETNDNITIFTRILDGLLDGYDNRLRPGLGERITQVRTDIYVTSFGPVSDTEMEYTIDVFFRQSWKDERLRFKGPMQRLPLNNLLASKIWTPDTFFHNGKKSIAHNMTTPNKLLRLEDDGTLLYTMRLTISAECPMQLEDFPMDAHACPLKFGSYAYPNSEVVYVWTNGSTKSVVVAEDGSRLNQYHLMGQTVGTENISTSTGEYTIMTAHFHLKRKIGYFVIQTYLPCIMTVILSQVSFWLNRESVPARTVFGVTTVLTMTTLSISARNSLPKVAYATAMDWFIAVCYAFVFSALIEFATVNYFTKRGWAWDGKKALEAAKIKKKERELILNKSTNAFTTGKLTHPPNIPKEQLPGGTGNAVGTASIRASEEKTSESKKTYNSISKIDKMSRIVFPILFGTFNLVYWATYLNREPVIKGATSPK
Chain of GABA A receptor alpha-5/beta-3/gamma-2 (P63079 whole entry): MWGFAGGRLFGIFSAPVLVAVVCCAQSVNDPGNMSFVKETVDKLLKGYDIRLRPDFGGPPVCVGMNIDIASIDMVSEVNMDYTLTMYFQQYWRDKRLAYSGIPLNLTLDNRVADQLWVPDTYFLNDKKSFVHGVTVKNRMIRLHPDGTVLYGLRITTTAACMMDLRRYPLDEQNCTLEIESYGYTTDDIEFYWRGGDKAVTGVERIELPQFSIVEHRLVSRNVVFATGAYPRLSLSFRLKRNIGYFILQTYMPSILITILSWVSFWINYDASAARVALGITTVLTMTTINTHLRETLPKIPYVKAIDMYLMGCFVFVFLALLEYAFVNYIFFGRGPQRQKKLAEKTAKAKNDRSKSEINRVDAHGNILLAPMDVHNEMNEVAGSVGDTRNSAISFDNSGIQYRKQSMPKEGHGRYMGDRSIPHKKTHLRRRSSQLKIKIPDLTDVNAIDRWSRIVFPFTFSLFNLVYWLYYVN

[3] = Displacement of [3H]flumazenil from benzodiazepine receptor in bovine brain membranes; assay type: cell membranes, Bos taurus
[4] = molecular target: GABA A receptor alpha-2/beta-2/gamma-2 (Rattus norvegicus, UniProt P18508+P23576+P63138); assay: Displacement of [3H]flumazenil from rat GABAA alpha-2-beta-2-gamma-2 expressed in HEK293 cells; assay type: cell-based; in short: as §1
Chain of GABA A receptor alpha-2/beta-2/gamma-2 (P18508 whole entry): as the sequence (P18508 whole entry) above
Chain of GABA A receptor alpha-2/beta-2/gamma-2 (P23576 whole entry): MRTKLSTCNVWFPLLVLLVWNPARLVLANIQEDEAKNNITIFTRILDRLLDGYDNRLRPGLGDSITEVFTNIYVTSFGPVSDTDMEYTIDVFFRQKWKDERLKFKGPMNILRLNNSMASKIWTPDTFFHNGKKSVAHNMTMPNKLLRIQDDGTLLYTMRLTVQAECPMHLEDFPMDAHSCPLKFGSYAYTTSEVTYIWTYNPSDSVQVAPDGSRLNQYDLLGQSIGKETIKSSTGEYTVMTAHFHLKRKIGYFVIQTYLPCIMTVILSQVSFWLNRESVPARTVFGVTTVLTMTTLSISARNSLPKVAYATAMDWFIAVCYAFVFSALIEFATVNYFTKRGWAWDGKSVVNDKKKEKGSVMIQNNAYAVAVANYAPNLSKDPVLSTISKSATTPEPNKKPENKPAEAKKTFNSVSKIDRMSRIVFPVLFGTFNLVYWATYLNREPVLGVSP
Chain of GABA A receptor alpha-2/beta-2/gamma-2 (P63138 whole entry): as the sequence (P63138 whole entry) above

[5] = molecular target: GABA-A receptor; alpha-1/beta-2/gamma-2 (Rattus norvegicus) (UniProt P18508+P62813+P63138); assay: Agonist activity at rat GABAA alpha-1-beta-2-gamma-2 expressed in HEK293 cells assessed as chloride influx; assay type: functional, cell-based
[6] = molecular target: GABA A receptor alpha-2/beta-2/gamma-2 (Rattus norvegicus) (UniProt P18508+P23576+P63138); assay: Displacement of [3H]flumazenil from rat GABAA alpha-2-beta-2-gamma-2 expressed in HEK293 cells at 10 uM; assay type: cell-based
In short: (§2)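 [3H]flumazenil competition in membranes of HEK293 cells stably expressing rat GABAA subtypes, prepared in 10 mM potassium phosphate pH 7.4 (48 000g, 4 °C, two washes, final buffer with 100 mM KCl). Single test concentration of 10 µM; % inhibition of specific binding, mean ± SEM of three determinations in triplicate.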

[7] = molecular target: GABA A receptor alpha-5/beta-3/gamma-2 (Rattus norvegicus) (UniProt P18508+P19969+P63079); assay: Displacement of [3H]flumazenil from rat GABAA alpha-5-beta-3-gamma-2 expressed in HEK293 cells at 10 uM; assay type: cell-based; in short: as §2
Mus musculus = assay: Decrease in spontaneous motor activity in Balb/C mouse at 10 mg/kg, ip; assay type: functional, organism-based; set-up: dose 10 mg/kg

Compound | inhibition (Bos taurus) [%] | Ki [1] [nM] | Ki [3] [nM] | other results
O=C(NCc1ccc(Br)cc1)C(=O)c1c[nH]c2ccc([N+](=O)[O-])cc12 | 31 |  |  | 
CCCCNC(=O)C(=O)c1c[nH]c2ccc([N+](=O)[O-])cc12 |  | 125 | 110 | Ki [2]: 943 nM; Ki [4]: 553 nM
CC(C)CNC(=O)C(=O)c1c[nH]c2ccccc12 | 43 |  |  | 
CCCCCCNC(=O)C(=O)c1c[nH]c2ccccc12 |  |  | 1650 | 
Cc1ccc(CNC(=O)C(=O)c2c[nH]c3ccccc23)cc1 |  |  | 606 | 
CC(C)NC(=O)C(=O)c1c[nH]c2ccccc12 |  |  | 2690 | 
C[Si](C)(C)C#Cc1ccc(CNC(=O)C(=O)c2c[nH]c3ccccc23)cc1 | 29 |  |  | 
CN1C(=O)CN=C(c2ccccc2)c2cc(Cl)ccc21 [DIAZEPAM] |  |  | 10 | Activity [5]: 72%
O=C(NCc1ccc(Br)cc1)C(=O)c1c[nH]c2ccccc12 |  | 17 | 93 | Ki [2]: 1440 nM; Ki [4]: 81 nM
CCCCCCNC(=O)C(=O)c1c[nH]c2ccc([N+](=O)[O-])cc12 | 53 |  |  | 
CCCCNC(=O)C(=O)c1c[nH]c2ccccc12 |  | 1170 | 3720 | inhibition [6]: 7%; inhibition [7]: 28%
CCC(C)NC(=O)C(=O)c1c[nH]c2ccc([N+](=O)[O-])cc12 (stereo unspecified) |  |  | 412 | 
C#Cc1ccc(CNC(=O)C(=O)c2c[nH]c3ccccc23)cc1 |  | 250 | 164 | Ki [2]: 1150 nM; Ki [4]: 414 nM
C[Si](C)(C)CC#Cc1ccc(CNC(=O)C(=O)c2c[nH]c3ccc([N+](=O)[O-])cc23)cc1 | 0 |  |  | 
O=C(NCc1ccccc1)C(=O)c1c[nH]c2ccc([N+](=O)[O-])cc12 |  | 65 | 117 | inhibition [6]: 32%; inhibition [7]: 44%
Cc1ccc(CNC(=O)C(=O)c2c[nH]c3ccc([N+](=O)[O-])cc23)cc1 |  | 31.3 | 88 | Activity [5]: 78%; inhibition [6]: 0%; inhibition [7]: 0%; Activity (Mus musculus): Active
O=C(NCc1ccccc1)C(=O)c1c[nH]c2ccccc12 |  | 346 | 120 | inhibition [6]: 39%; inhibition [7]: 46%

Compound | inhibition (Bos taurus) [%] | Ki [1] [nM] | Ki [3] [nM] | other results
CCC(C)NC(=O)C(=O)c1c[nH]c2ccccc12 (stereo unspecified) | 34 |  |  | 
CCc1ccc(CNC(=O)C(=O)c2c[nH]c3ccc([N+](=O)[O-])cc23)cc1 | 42 |  |  | 
CCCCCNC(=O)C(=O)c1c[nH]c2ccccc12 |  |  | 1480 | 
CCc1ccc(CNC(=O)C(=O)c2c[nH]c3ccccc23)cc1 |  | 559 | 2160 | inhibition [7]: 40%; Ki [4]: 1600 nM
CC#Cc1ccc(CNC(=O)C(=O)c2c[nH]c3ccccc23)cc1 |  | 881 | 3280 | inhibition [6]: 16%; inhibition [7]: 13%
O=C1CN=C(c2ccccc2Cl)c2cc([N+](=O)[O-])ccc2N1 [CLONAZEPAM] |  |  | 0.85 | 
Cc1ccc(-c2nc3ccc(C)cn3c2CC(=O)N(C)C)cc1 |  |  |  | Activity (Mus musculus): Active
CC(C)(C)NC(=O)C(=O)c1c[nH]c2ccccc12 | 7 |  |  | 
C#Cc1ccc(CNC(=O)C(=O)c2c[nH]c3ccc([N+](=O)[O-])cc23)cc1 | 28 |  |  | 
CC(C)(C)NC(=O)C(=O)c1c[nH]c2ccc([N+](=O)[O-])cc12 |  |  | 2800 | 
C[Si](C)(C)C#Cc1ccc(CNC(=O)C(=O)c2c[nH]c3ccc([N+](=O)[O-])cc23)cc1 | 21 |  |  | 
CCCCCNC(=O)C(=O)c1c[nH]c2ccc([N+](=O)[O-])cc12 |  |  | 4100 | 
C[Si](C)(C)CC#Cc1ccc(CNC(=O)C(=O)c2c[nH]c3ccccc23)cc1 | 3 |  |  | 
CC#Cc1ccc(CNC(=O)C(=O)c2c[nH]c3ccc([N+](=O)[O-])cc23)cc1 | 0 |  |  | 
CC(C)CNC(=O)C(=O)c1c[nH]c2ccc([N+](=O)[O-])cc12 | 5 |  |  | 
CC(C)NC(=O)C(=O)c1c[nH]c2ccc([N+](=O)[O-])cc12 |  | 15 | 57.8 | Ki [2]: 498 nM; Ki [4]: 175 nM
